Results reported in publication PMC3149845 (The Journal of neuroscience : the official journal of the …, 2011).
“Also recorded” adds a separate entry of the source. Where two headings read alike, the source gives them in different places. Peptide text beside a SMILES is read from it.

How the values were obtained:
hTas1R2:D142E+hTas1R3 = hTas1R2:D142E+hTas1R3 (Homo sapiens, UniProt Q8TE23, D142E); assay: Ca2+ mobilization, mutated human receptor; type: cell-based; settings: aspartame 10mM, neotame 1mM, sucralose 2 mM; compared with hTas1R2/hTas1R3
Method in brief: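 HEK293E cells grown at 37°C in Opti-MEM with 5% FBS and seeded at 50,000/well. Cells co-lipofected with Tas1R plasmids and Gα16-gust44 (0.06 μg each per well); medium changed at 20 h, assayed 24 h later. Cells loaded 1 h with Fluo-4 AM in HEPES-buffered HBSS. Tastant added at 30 s; fluorescence (ex 488/em 525 nm) read every 2 s for 150 s more. ΔF/F normalised to human receptor maximal sucralose response; mean ± SEM, three independent experiments.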

[1] = biological target: T1, hTas1R2:I67S/D142E+hTas1R3 (Homo sapiens, UniProt Q8TE23, D142E/I67S); assay: Ca2+ mobilization, mutated human receptor; type: cell-based; settings: for calcium response to sweetener: aspartame 10mM, neotame 1mM, sucralose 2 mM, compared with hTas1R2/hTas1R3; for response in dose-response experiment: versus hTas1R2+hTas1R3
T1 sequence (Q8TE23 20-839 I67S/D142E): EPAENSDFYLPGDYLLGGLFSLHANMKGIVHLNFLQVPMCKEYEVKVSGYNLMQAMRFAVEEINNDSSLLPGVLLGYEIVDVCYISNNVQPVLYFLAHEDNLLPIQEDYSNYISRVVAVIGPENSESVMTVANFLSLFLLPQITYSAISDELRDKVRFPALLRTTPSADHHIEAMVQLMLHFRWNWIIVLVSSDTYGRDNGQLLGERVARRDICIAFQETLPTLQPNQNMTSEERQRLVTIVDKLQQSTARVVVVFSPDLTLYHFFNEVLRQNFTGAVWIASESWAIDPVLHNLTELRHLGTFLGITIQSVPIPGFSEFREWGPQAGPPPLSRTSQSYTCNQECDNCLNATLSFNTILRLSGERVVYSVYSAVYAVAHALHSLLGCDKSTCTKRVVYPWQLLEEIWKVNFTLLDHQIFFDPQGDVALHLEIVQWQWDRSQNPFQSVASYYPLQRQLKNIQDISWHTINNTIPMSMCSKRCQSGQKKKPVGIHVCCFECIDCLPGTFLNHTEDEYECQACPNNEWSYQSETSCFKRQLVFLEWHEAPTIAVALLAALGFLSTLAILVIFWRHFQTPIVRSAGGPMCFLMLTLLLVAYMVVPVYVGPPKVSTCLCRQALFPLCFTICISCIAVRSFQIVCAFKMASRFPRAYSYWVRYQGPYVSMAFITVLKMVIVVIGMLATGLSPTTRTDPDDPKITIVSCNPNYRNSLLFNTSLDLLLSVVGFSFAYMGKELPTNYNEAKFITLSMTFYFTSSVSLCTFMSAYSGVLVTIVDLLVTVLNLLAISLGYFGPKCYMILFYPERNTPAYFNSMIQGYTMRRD
T1 sequence (Q7RTX0 21-852 partner): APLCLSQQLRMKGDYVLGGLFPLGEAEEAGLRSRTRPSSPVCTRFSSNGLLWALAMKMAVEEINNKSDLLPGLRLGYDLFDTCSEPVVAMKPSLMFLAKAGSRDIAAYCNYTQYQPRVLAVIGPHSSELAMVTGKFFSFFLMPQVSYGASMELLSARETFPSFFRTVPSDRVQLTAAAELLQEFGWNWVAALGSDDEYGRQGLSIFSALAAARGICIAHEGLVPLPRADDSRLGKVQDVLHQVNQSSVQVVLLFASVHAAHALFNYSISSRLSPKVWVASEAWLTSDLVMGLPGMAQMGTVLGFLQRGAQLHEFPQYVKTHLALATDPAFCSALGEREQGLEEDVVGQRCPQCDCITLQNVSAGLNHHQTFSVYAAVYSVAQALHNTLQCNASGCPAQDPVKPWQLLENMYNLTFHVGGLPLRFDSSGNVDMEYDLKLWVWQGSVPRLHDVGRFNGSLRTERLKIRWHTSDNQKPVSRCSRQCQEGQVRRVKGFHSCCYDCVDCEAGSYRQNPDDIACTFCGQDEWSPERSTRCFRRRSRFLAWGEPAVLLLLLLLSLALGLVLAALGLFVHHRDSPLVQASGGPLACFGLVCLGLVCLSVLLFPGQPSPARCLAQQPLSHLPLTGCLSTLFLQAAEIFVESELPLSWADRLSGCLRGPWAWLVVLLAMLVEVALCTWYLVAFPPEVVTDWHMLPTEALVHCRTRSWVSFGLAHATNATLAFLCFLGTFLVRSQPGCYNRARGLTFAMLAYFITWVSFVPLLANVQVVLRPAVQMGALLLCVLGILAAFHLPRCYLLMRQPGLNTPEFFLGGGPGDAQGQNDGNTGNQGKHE

[2] = biological target: smTas1R2:T40S/E142D+smTas1R3 (Saimiri sciureus, UniProt A3QP08, E142D/T40S); assay: Ca2+ mobilization, mutated squirrel monkey receptor; type: cell-based, squirrel monkey (Saimiri sciureus); settings: for response in dose-response experiment: versus smTas1R2+smTas1R3
[3] = biological target: smTas1R2:S67I/E142D+smTas1R3 (Saimiri sciureus, UniProt A3QP08, E142D/S67I); assay: as above; type: cell-based, squirrel monkey (Saimiri sciureus); settings: for response in dose-response experiment: versus smTas1R2+smTas1R3; for Bottom (B) of sigmoid dose-response fit / Top (T) of sigmoid dose-response fit: ΔF/F normalized to maximum response of hTas1R2/hTas1R3 to neotame
[4] = ΔF/F normalized to maximum response of hTas1R2/hTas1R3 to neotame
[5] = HEK293E cells with Gα16-gust44, dose-response, calcium mobilization

Sequence of smTas1R2:T40S/E142D+smTas1R3 (A3QP08 20-834 T40S/E142D): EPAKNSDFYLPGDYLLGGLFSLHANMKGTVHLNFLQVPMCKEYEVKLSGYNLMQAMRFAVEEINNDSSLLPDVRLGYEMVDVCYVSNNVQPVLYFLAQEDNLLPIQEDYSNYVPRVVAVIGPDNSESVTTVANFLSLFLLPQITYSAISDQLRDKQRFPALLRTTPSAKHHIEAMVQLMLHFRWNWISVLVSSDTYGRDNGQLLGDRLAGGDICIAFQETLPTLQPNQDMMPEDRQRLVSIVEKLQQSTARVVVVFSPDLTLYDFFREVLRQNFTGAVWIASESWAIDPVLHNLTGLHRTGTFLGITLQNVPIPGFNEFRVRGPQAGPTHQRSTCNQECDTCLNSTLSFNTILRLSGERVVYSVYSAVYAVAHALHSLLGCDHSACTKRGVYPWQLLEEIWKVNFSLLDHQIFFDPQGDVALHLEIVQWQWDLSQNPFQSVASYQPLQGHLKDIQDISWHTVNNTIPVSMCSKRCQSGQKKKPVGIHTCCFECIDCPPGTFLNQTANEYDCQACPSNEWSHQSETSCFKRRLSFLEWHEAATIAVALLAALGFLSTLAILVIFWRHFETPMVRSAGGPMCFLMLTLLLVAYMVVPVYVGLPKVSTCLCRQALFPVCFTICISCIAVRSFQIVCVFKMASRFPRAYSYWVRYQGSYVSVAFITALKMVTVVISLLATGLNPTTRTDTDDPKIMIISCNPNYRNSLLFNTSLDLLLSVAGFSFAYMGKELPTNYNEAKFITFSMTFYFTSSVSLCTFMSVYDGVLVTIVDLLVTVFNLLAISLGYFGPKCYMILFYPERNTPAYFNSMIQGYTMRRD
Sequence of smTas1R2:S67I/E142D+smTas1R3 (A3QP08 20-834 S67I/E142D): as the sequence (A3QP08 20-834 T40S/E142D) above, with S21T, S48I counted along it
Sequence of hTas1R2:D142E+hTas1R3 (Q8TE23 20-839 D142E, one chain of several): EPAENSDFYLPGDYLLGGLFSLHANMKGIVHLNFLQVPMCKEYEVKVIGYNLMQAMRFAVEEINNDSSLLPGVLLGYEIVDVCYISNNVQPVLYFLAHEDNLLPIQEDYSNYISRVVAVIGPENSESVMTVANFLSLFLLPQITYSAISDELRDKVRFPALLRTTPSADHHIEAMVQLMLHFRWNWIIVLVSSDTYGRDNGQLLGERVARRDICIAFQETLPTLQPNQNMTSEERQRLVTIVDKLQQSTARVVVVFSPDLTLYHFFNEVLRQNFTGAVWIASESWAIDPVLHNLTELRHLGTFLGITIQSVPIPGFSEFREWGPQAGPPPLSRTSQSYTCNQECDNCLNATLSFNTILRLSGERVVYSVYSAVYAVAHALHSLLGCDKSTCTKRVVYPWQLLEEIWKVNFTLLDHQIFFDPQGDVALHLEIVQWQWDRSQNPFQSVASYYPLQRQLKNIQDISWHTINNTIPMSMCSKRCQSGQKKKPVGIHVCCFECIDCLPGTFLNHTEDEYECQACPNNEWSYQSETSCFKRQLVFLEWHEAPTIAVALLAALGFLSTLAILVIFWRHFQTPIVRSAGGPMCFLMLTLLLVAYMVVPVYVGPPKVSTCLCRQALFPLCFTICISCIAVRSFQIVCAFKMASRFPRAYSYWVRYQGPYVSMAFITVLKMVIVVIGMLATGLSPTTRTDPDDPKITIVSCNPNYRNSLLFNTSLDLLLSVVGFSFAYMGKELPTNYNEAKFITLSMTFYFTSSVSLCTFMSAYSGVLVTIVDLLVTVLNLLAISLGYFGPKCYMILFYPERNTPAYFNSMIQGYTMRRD

Row | Structure (SMILES) | calcium response to sweetener (hTas1R2:D142E+hTas1R3) | calcium response to sweetener [1] | response in dose-response experiment ([1]; dose-response) | EC50 [2] [µM] | response in dose-response experiment ([2]; dose-response) | Bottom (B) of sigmoid dose-response fit [2, 4] | Top (T) of sigmoid dose-response fit [2, 4] | EC50 [3] [µM] | response in dose-response experiment ([3]; dose-response) | Bottom (B) of sigmoid dose-response fit [3] | Top (T) of sigmoid dose-response fit [3] | EC50 [1, 5] [µM] | Bottom (B) of sigmoid dose-response fit [1, 4] | Top (T) of sigmoid dose-response fit [1, 4] | EC50 [2, 5] [µM] | EC50 [3, 5] [µM]
1 | COC(=O)[C@H](Cc1ccccc1)NC(=O)[C@@H](N)CC(=O)O [aspartame, L-α-aspartly-L-phenylalanine methyl ester] (H-Asp-Phe-OMe) | almost abolished; also recorded: abolishes the activity | abolition | no responses | 1400 | good response | −3.314 | 42.4 | 5600 | good response | −0.6682 | 26.17 | – | – | – | – | –
2 | COC(=O)[C@H](Cc1ccccc1)NC(=O)[C@H](CC(=O)O)NCCC(C)(C)C [neotame] | significantly decreased | significant reduction | weaker responses | – | good responses | – | 69.46 | – | good responses | −5.754 | 56.59 | 4700 | −1.772 | 51.81 | 2100 | 1000
